Assay type in all cases: functional
Experiment [1] concerns Staphylococcus epidermidis. Kind of experiment: Antibacterial activity against methicillin-resistant Staphylococcus epidermidis 14-37 after 18 to 24 hrs by two-fold serial dilution method. The gist of the method:
(§1)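 Agar media, standard twofold serial dilution. MIC is the lowest concentration giving complete inhibition of bacterial growth after incubation at 35 °C for 18–24 h. Ciprofloxacin and levofloxacin were run as comparators.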

For experiment [2], the system named is Klebsiella pneumoniae. Kind of experiment: Antibacterial activity against Klebsiella pneumoniae 14-1 after 18 to 24 hrs by two-fold serial dilution method. The gist of the method: (§2)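 Twofold serial dilution in agar media against Gram-positive and Gram-negative strains. Plates incubated at 35 °C for 18–24 h. MIC read as the lowest compound concentration giving complete inhibition of bacterial growth.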

Experiment [3] relates to Klebsiella pneumoniae. In words: Antibacterial activity against Klebsiella pneumoniae 14-2 after 18 to 24 hrs by two-fold serial dilution method. The gist of the method: as §2
In experiment [4] the test system is Staphylococcus aureus. In words: Antibacterial activity against Staphylococcus aureus CMCC 26003 after 18 to 24 hrs by two-fold serial dilution method. The method, boiled down: as §2
Experiment [5] relates to Pseudomonas aeruginosa. Kind of experiment: Antibacterial activity against Pseudomonas aeruginosa 14-16 after 18 to 24 hrs by two-fold serial dilution method. The gist of the method:
as §2

In experiment [6] the test system is Staphylococcus aureus. In words: Antibacterial activity against methicillin-sensitive Staphylococcus aureus 14-3 after 18 to 24 hrs by two-fold serial dilution method. The method, boiled down:
as §2

The test system of experiment [7] is Staphylococcus epidermidis. Kind of experiment: Antibacterial activity against methicillin-resistant Staphylococcus epidermidis 14-22 after 18 to 24 hrs by two-fold serial dilution method. The gist of the method: as §1
In experiment [8] the test system is Escherichia coli. In words: Antibacterial activity against Escherichia coli ATCC 25922 after 18 to 24 hrs by two-fold serial dilution method. The gist of the method: as §2
Experiment [9] deals with Enterococcus faecium. Kind of experiment: Antibacterial activity against Enterococcus faecium 14-6 after 18 to 24 hrs by two-fold serial dilution method. The method, boiled down: as §2
Experiment [10] concerns Klebsiella pneumoniae. Kind of experiment: Antibacterial activity against extended-spectrum beta-lactamase producing Klebsiella pneumoniae 14-18 after 18 to 24 hrs by two-fold serial dilution method. The method, boiled down: as §2
In experiment [11] the test system is Staphylococcus aureus. In words: Antibacterial activity against methicillin-resistant Staphylococcus aureus 14-5 after 18 to 24 hrs by two-fold serial dilution method. The method, boiled down:
as §1

The test system of experiment [12] is Mycobacterium tuberculosis. Kind of experiment: Antimycobacterial activity against Mycobacterium tuberculosis H37Rv ATCC 27294 incubated for 7 days by microplate Alamar Blue assay. Particulars: H37Rv ATCC 27294, 168 h. The method, boiled down: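 Fluorescence read-out. MIC is the lowest concentration that reduces fluorescence by at least 90% relative to the mean of replicate bacterium-only controls. Isoniazid and rifampicin were included as reference drugs.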
(The colour change of resazurin is a common sign of viable cells or microbes.)

Experiment [13] deals with Staphylococcus epidermidis. Kind of experiment: Antibacterial activity against methicillin-resistant Staphylococcus epidermidis 14-21 after 18 to 24 hrs by two-fold serial dilution method. The method, boiled down:
as §1

In experiment [14] the test system is Escherichia coli. In words: Antibacterial activity against Escherichia coli 14-1 after 18 to 24 hrs by two-fold serial dilution method. The gist of the method:
as §2

The subject of experiment [15] is Klebsiella pneumoniae. Kind of experiment: Antibacterial activity against Klebsiella pneumoniae 14-4 after 18 to 24 hrs by two-fold serial dilution method. The gist of the method: as §2
Experiment [16] concerns Staphylococcus aureus. Kind of experiment: Antibacterial activity against methicillin-sensitive Staphylococcus aureus 14-1 after 18 to 24 hrs by two-fold serial dilution method. The method, boiled down:
as §2

Experiment [17] deals with Pseudomonas aeruginosa. In words: Antibacterial activity against Pseudomonas aeruginosa 14-9 after 18 to 24 hrs by two-fold serial dilution method. The method, boiled down: as §2
The subject of experiment [18] is Pseudomonas aeruginosa. In words: Antibacterial activity against Pseudomonas aeruginosa 14-15 after 18 to 24 hrs by two-fold serial dilution method. The gist of the method: as §2
The test system of experiment [19] is Enterococcus faecium. In words: Antibacterial activity against Enterococcus faecium 14-2 after 18 to 24 hrs by two-fold serial dilution method. The method, boiled down:
as §2

The test system of experiment [20] is Staphylococcus epidermidis. In words: Antibacterial activity against methicillin-resistant Staphylococcus epidermidis 14-39 after 18 to 24 hrs by two-fold serial dilution method. The gist of the method:
as §1

In experiment [21] the test system is Klebsiella pneumoniae. Kind of experiment: Antibacterial activity against Klebsiella pneumoniae 14-3 after 18 to 24 hrs by two-fold serial dilution method. The method, boiled down:
as §2

Experiment [22] deals with Enterococcus faecalis. Kind of experiment: Antibacterial activity against Enterococcus faecalis 14-1 after 18 to 24 hrs by two-fold serial dilution method. The method, boiled down:
as §2

Experiment [23] concerns Escherichia coli. Kind of experiment: Antibacterial activity against extended-spectrum beta-lactamase producing Escherichia coli 14-2 after 18 to 24 hrs by two-fold serial dilution method. The method, boiled down: as §2
The test system of experiment [24] is Klebsiella pneumoniae. In words: Antibacterial activity against extended-spectrum beta-lactamase producing Klebsiella pneumoniae 14-19 after 18 to 24 hrs by two-fold serial dilution method. The method, boiled down:
as §2

The test system of another experiment is Streptococcus pneumoniae. In words: Antibacterial activity against methicillin-resistant Streptococcus pneumoniae ATCC 19615 after 18 to 24 hrs by two-fold serial dilution method. The gist of the method:
as §1

The test system of experiment [25] is Escherichia coli. In words: Antibacterial activity against Escherichia coli 14-2 after 18 to 24 hrs by two-fold serial dilution method. The method, boiled down:
as §2

The subject of experiment [26] is Pseudomonas aeruginosa. In words: Antibacterial activity against Pseudomonas aeruginosa ATCC 27853 after 18 to 24 hrs by two-fold serial dilution method. The method, boiled down: as §2
In experiment [27] the test system is Staphylococcus aureus. Kind of experiment: Antibacterial activity against methicillin-sensitive Staphylococcus aureus 14-4 after 18 to 24 hrs by two-fold serial dilution method. The gist of the method:
as §2

Experiment [28] has as its system Escherichia coli. Kind of experiment: Antibacterial activity against extended-spectrum beta-lactamase producing Escherichia coli 14-1 after 18 to 24 hrs by two-fold serial dilution method. The method, boiled down: as §2
The test system of experiment [29] is Enterococcus faecium. Kind of experiment: Antibacterial activity against Enterococcus faecium 14-5 after 18 to 24 hrs by two-fold serial dilution method. The method, boiled down: as §2
The test system of experiment [30] is Enterococcus faecalis. In words: Antibacterial activity against Enterococcus faecalis 14-2 after 18 to 24 hrs by two-fold serial dilution method. The method, boiled down: as §2
Experiment [31] has as its system Pseudomonas aeruginosa. Kind of experiment: Antibacterial activity against Pseudomonas aeruginosa 14-14 after 18 to 24 hrs by two-fold serial dilution method. The gist of the method: as §2
The test system of experiment [32] is Staphylococcus epidermidis. In words: Antibacterial activity against methicillin-sensitive Staphylococcus epidermidis 14-2 after 18 to 24 hrs by two-fold serial dilution method. The method, boiled down: as §2
Experiment [33] concerns Klebsiella pneumoniae. In words: Antibacterial activity against extended-spectrum beta-lactamase producing Klebsiella pneumoniae 14-17 after 18 to 24 hrs by two-fold serial dilution method. The gist of the method: as §2
Experiment [34] has as its system Staphylococcus aureus. In words: Antibacterial activity against methicillin-resistant Staphylococcus aureus 14-4 after 18 to 24 hrs by two-fold serial dilution method. The method, boiled down:
as §1

In brackets after ≈: the same amount, converted by molar mass. A value given as a limit tells only on which side of the number the result lay.

By MIC is commonly meant the smallest concentration in the dilution series that meets the test's criterion for growth inhibition. By MIC90 is commonly meant the lowest concentration that inhibits either 90% of growth or 90% of the strains tested, depending on the study. Low values mean higher susceptibility, high ones lower susceptibility.

As for `CO/N=C1/CN(c2c(F)cc3c(=O)c(C(=O)O)cn(C4CC4)c3c2OC)CC1CNC1CC1` (stereo unspecified), the MIC in experiment [1] is above 128 µg/mL; in the experiment on Klebsiella pneumoniae [2] it was above 128 µg/mL; against Klebsiella pneumoniae [3], above 128 µg/mL; against Staphylococcus aureus [4] it was 8 µg/mL (≈ 17.4 µM); in the experiment with Pseudomonas aeruginosa [5] it was 128 µg/mL (≈ 279 µM); against Staphylococcus aureus [6], above 128 µg/mL. Further, the minimal inhibitory concentration (MIC) is above 128 µg/mL in [7]; 32 µg/mL (≈ 69.8 µM) against Escherichia coli [8]; above 128 µg/mL with Enterococcus faecium [9]; above 128 µg/mL in the experiment on Klebsiella pneumoniae [10]; above 128 µg/mL against Staphylococcus aureus [11]; above 128 µg/mL in experiment [13]. Besides, the MIC against Escherichia coli [14] is above 128 µg/mL; in the experiment on Klebsiella pneumoniae [15], above 128 µg/mL; in the experiment on Staphylococcus aureus [16], above 128 µg/mL; against Pseudomonas aeruginosa [17] it was 128 µg/mL (≈ 279 µM); in the experiment with Pseudomonas aeruginosa [18] it was 128 µg/mL (≈ 279 µM); against Enterococcus faecium [19] it was above 128 µg/mL. For the same molecule, the minimal inhibitory concentration (MIC) in experiment [20] was above 128 µg/mL; against Klebsiella pneumoniae [21], above 128 µg/mL; against Enterococcus faecalis [22], above 128 µg/mL; in the experiment with Escherichia coli [23], above 128 µg/mL; in the experiment with Klebsiella pneumoniae [24], above 128 µg/mL; against Streptococcus pneumoniae, 64 µg/mL (≈ 140 µM). In addition, the MIC with Escherichia coli [25] is above 128 µg/mL; in the experiment on Pseudomonas aeruginosa [26], 128 µg/mL (≈ 279 µM); in the experiment with Staphylococcus aureus [27], above 128 µg/mL; with Escherichia coli [28], 128 µg/mL (≈ 279 µM); in the experiment with Enterococcus faecium [29], above 128 µg/mL; against Enterococcus faecalis [30] it was 64 µg/mL (≈ 140 µM). In addition, the minimal inhibitory concentration (MIC) is 128 µg/mL (≈ 279 µM) against Pseudomonas aeruginosa [31], above 128 µg/mL in [32] and above 128 µg/mL with Klebsiella pneumoniae [33]. The MIC90 in [12] was above 32 µg/mL.

With `CO/N=C1/CN(c2nc3c(cc2F)c(=O)c(C(=O)O)cn3C2CC2)CC1CNC1CC1` (stereo unspecified), the MIC in experiment [1] was 32 µg/mL (≈ 74.5 µM); against Klebsiella pneumoniae [2] it was 128 µg/mL (≈ 298 µM); against Klebsiella pneumoniae [3] it was 128 µg/mL (≈ 298 µM); against Staphylococcus aureus [4] it was below 0.008 µg/mL; in the experiment with Pseudomonas aeruginosa [5], 32 µg/mL (≈ 74.5 µM); in the experiment on Staphylococcus aureus [6] it was 4 µg/mL (≈ 9.31 µM). The MIC in [7] is 16 µg/mL (≈ 37.3 µM); against Escherichia coli [8] it was 0.5 µg/mL (≈ 1.16 µM); against Enterococcus faecium [9] it was 32 µg/mL (≈ 74.5 µM); against Klebsiella pneumoniae [10], 16 µg/mL (≈ 37.3 µM); in the experiment on Staphylococcus aureus [11], 8 µg/mL (≈ 18.6 µM); in experiment [13] it was 16 µg/mL (≈ 37.3 µM). Besides, the minimum inhibitory concentration (MIC) against Escherichia coli [14] is above 128 µg/mL; in the experiment on Klebsiella pneumoniae [15], above 128 µg/mL; against Staphylococcus aureus [16] it was 8 µg/mL (≈ 18.6 µM); with Pseudomonas aeruginosa [17] it was 8 µg/mL (≈ 18.6 µM); with Pseudomonas aeruginosa [18], 32 µg/mL (≈ 74.5 µM); against Enterococcus faecium [19] it was 32 µg/mL (≈ 74.5 µM). The MIC in experiment [20] was 16 µg/mL (≈ 37.3 µM); against Klebsiella pneumoniae [21], 128 µg/mL (≈ 298 µM); against Enterococcus faecalis [22], 64 µg/mL (≈ 149 µM); in the experiment on Escherichia coli [23], above 128 µg/mL; in the experiment with Klebsiella pneumoniae [24], 32 µg/mL (≈ 74.5 µM); in the experiment on Streptococcus pneumoniae, 4 µg/mL (≈ 9.31 µM). Besides, the MIC with Escherichia coli [25] was above 128 µg/mL; against Pseudomonas aeruginosa [26] it was 16 µg/mL (≈ 37.3 µM); in the experiment with Staphylococcus aureus [27], 8 µg/mL (≈ 18.6 µM); against Escherichia coli [28], 16 µg/mL (≈ 37.3 µM); with Enterococcus faecium [29] it was 16 µg/mL (≈ 37.3 µM); with Enterococcus faecalis [30], 0.5 µg/mL (≈ 1.16 µM). Moreover, the MIC was 32 µg/mL (≈ 74.5 µM) against Pseudomonas aeruginosa [31], above 128 µg/mL in the experiment on Staphylococcus aureus [34], above 128 µg/mL in experiment [32] and 16 µg/mL (≈ 37.3 µM) against Klebsiella pneumoniae [33]. Besides, in experiment [12], the MIC90 came out at 0.44 µg/mL (≈ 1.02 µM).

In [12], `NNC(=O)c1ccncc1` [ISONIAZID] yielded an MIC90 of 0.05 µg/mL (≈ 0.365 µM).

`CO[C@H]1/C=C/O[C@@]2(C)Oc3c(C)c(O)c4c(O)c(c(/C=N/N5CCN(C)CC5)c(O)c4c3C2=O)NC(=O)/C(C)=C\C=C\[C@H](C)[C@H](O)[C@@H](C)[C@@H](O)[C@@H](C)[C@H](OC(C)=O)[C@@H]1C` [RIFAMPIN] registered an MIC90 in [12] of 0.05 µg/mL (≈ 0.0608 µM).

The values above are taken from ChEMBL document CHEMBL3734675, “Synthesis, antimycobacterial and antibacterial activity of fluoroquinolone derivatives containing an 3-alkoxyimino-4-(cyclopropylanimo)methylpyrrolidine moiety” (2015).
